# Experimental data taken from ChEMBL document CHEMBL4354866, “TREK Channel Family Activator with a Well-Defined Structure-Activation Relationship for Pain and Neurogenic Inflammation” (J Med Chem, 2020).
# Activity calls are given as the source filed them.
# Columns and labels:
# [1] = target: Potassium channel subfamily K member 9 (Homo sapiens) (UniProt Q9NPC2); assay: Activation of recombinant human TASK3 expressed in HEK293T cells assessed as increase in K+ current amplitude at 10 uM by whole cell voltage clamp electrophysiological analysis; format: cell-based
# Potassium channel subfamily K member 9 (Homo sapiens), sequence (Q9NPC2 whole entry): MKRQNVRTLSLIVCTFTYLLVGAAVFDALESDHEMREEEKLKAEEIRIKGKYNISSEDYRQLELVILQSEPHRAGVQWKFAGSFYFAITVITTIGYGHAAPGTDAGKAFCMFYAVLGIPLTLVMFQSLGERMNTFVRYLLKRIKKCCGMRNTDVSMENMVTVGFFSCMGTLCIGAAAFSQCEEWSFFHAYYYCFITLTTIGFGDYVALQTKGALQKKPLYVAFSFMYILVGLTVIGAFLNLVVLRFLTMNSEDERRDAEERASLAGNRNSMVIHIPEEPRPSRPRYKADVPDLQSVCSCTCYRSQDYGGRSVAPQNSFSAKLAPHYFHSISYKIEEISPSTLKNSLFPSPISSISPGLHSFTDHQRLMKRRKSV
# Procedure, shortened: (§1)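 HEK-293T cells transiently transfected with the human K2P channel. Whole-cell clamp at -60 mV, 500-ms ramp -120 to +60 mV. Pipette 140 KCl (pH 7.4), external 145 NaCl/4 KCl (pH 7.3). Compound 10 μM, diluted from 10 mM DMSO stock into external solution.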
# [2] = target: T1, Potassium channel subfamily K member 13 (Homo sapiens) (UniProt Q9HB14); assay: Activation of recombinant human THIK1 expressed in HEK293T cells assessed as increase in K+ current amplitude at 10 uM by whole cell voltage clamp electrophysiological analysis; format: cell-based; procedure, shortened: as §1
# T1 sequence (whole entry): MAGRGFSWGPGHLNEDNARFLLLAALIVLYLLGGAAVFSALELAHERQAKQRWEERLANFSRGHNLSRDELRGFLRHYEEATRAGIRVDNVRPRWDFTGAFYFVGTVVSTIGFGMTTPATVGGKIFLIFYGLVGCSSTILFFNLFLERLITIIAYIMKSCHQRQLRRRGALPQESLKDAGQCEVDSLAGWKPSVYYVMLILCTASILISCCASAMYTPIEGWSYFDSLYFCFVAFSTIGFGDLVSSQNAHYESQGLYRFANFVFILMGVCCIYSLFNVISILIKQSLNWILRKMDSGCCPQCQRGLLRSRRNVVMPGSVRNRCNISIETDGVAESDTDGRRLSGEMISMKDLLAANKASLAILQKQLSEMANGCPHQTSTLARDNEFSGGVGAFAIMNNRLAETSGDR
# [3] = target: Potassium channel subfamily K member 2 (Homo sapiens, UniProt O95069, G275C); assay: Activation of recombinant human TREK1 G275C mutant expressed in HEK293T cells assessed as increase in K+ current amplitude by whole cell voltage clamp electrophysiological analysis; format: cell-based
# Potassium channel subfamily K member 2 (Homo sapiens, UniProt O95069, G275C), sequence (O95069 whole entry G275C): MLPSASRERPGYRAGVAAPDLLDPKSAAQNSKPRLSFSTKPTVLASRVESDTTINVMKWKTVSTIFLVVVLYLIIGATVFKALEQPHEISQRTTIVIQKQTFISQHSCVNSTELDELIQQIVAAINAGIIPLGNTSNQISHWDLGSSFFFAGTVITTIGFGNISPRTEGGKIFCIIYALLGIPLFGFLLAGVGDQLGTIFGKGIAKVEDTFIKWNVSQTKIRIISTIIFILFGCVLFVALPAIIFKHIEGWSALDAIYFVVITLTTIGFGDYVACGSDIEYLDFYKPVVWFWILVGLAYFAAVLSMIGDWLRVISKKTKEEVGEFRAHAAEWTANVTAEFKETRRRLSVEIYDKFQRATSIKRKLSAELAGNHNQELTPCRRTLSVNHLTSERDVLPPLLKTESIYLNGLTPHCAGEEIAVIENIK
# Procedure, shortened: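 Human TREK-1 G275C expressed in HEK-293T, whole-cell ramp recordings. Tested with or without MTSET, 1 mM final, diluted from 0.5 M DMSO stock within 120 s of application. Concentration–response curves for EC50, n = 5–19; 10 μM single-point comparison by one-way ANOVA with Tukey test.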
# Mus musculus [4] = assay: Analgesic activity in mouse assessed as increase in tail flick latency time at 5 mg/kg, ip at 5 to 52 degC by tail immersion test; format: functional, organism-based
# Procedure, shortened: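 Male BALB/c or C57BL/6 mice, 6–8 weeks, acclimated in a holder 15 min/day for 3 days. Distal 3 cm of tail immersed at 5, 20, 40, 46 or 52 °C; flick latency recorded, cut-off 15 s. Compound i.p. in 5% DMSO/5% Tween 80/90% saline (1.25–10 mg/kg at 52 °C; 5 mg/kg across temperatures).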
# [5] = target: Potassium channel subfamily K member 2 (Homo sapiens, UniProt O95069, I293A); assay: Activation of recombinant human TREK1 I293A mutant expressed in HEK293T cells assessed as increase in K+ current amplitude by whole cell voltage clamp electrophysiological analysis; format: cell-based
# Potassium channel subfamily K member 2 (Homo sapiens, UniProt O95069, I293A), sequence (O95069 whole entry I293A): as the sequence (O95069 whole entry G275C) above, with C275G, I293A counted along it
# Procedure, shortened: (§2)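 Transiently transfected HEK-293T cells, whole-cell voltage clamp. Held at -60 mV, 500-ms ramp -120 to +60 mV. Pipette (mM) 140 KCl, 5 EGTA, 10 HEPES, pH 7.4; external 145 NaCl, 4 KCl, pH 7.3. Compound diluted from 10 mM DMSO stock and applied extracellularly. Current increase over control fitted to concentration–response curves for EC50.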
# [6] = target: Potassium channel subfamily K member 2 (Homo sapiens, UniProt O95069, F149A); assay: Activation of recombinant human TREK1 F149A mutant expressed in HEK293T cells assessed as increase in K+ current amplitude by whole cell voltage clamp electrophysiological analysis; format: cell-based; procedure, shortened: as §2
# Potassium channel subfamily K member 2 (Homo sapiens, UniProt O95069, F149A), sequence (O95069 whole entry F149A): as the sequence (O95069 whole entry G275C) above, with F149A, C275G counted along it
# Mus musculus [7] = assay: Analgesic activity in CFA-induced mouse model of chronic inflammatory pain assessed as reduction in mechanical allodynia at 5 mg/kg, ip measured up to 90 mins by von frey test; format: functional, organism-based
# Procedure, shortened: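 CFA (20 μl s.c.) injected into the left hindpaw of mice; compound given i.p. in DMSO/Tween 80/saline vehicle. Mice acclimated 3 days on a wire-mesh floor; mechanical threshold measured with von Frey filaments applied in ascending order.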
# Mus musculus [8] = assay: Analgesic activity in CFA-induced mouse model of chronic inflammatory pain assessed as increase in paw withdrawal latency at 5 mg/kg, ip measured up to 60 mins by Hargreaves test; format: functional, organism-based
# Procedure, shortened: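 CFA (20 μl) injected subcutaneously into the left hindpaw of mice. Compound given i.p. in 5% DMSO/5% Tween 80/90% saline. Heat withdrawal latency recorded with a 5 min inter-stimulation period.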
# Mus musculus [9] = assay: Analgesic activity in cerulein-induced mouse model of acute pancreatitis assessed as reduction in mechanical allodynia at 10 mg/kg, ip administered at 2 hrs interval for 10 hrs starting from post-first cerulein challenge and measured 0.5 hrs post-last cerulein challenge by von frey test; format: functional, organism-based
# Procedure, shortened: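 Acute pancreatitis induced by 7 hourly i.p. injections of cerulein (50 µg/kg in ice-cold PBS); controls received PBS. Compound 10 mg/kg i.p. or vehicle at 2, 4, 6, 8 and 10 h. Von Frey testing (ascending filaments) started 0.5 h after the last cerulein injection.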
# Mus musculus [10] = assay: Analgesic activity in mouse model of spared nerve injury assessed as reduction in cold hyperalgesia at 5 mg/kg, ip measured at 7 days interval for up to 21 days post spared nerve injury by cold plantar test; format: functional, organism-based
# Procedure, shortened: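 SNI mice acclimated 3 days on a 6 mm glass plate; compound 5 mg/kg i.p. A dry-ice-packed syringe was applied to the centre of the left hindpaw. Withdrawal latency timed by stopwatch, cut-off 30 s; n = 8–10.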
# [11] = tested on: Potassium channel subfamily K member 2 (Homo sapiens), O95069 [Y285A]; assay: Activation of recombinant human TREK1 Y285A mutant expressed in HEK293T cells assessed as increase in K+ current amplitude by whole cell voltage clamp electrophysiological analysis; format: cell-based; procedure, shortened: as §2
# [12] = tested on: T2, Potassium channel subfamily K member 2 (Homo sapiens), O95069 [I158A]; assay: Activation of recombinant human TREK1 I158A mutant expressed in HEK293T cells assessed as increase in K+ current amplitude by whole cell voltage clamp electrophysiological analysis; format: cell-based; procedure, shortened: as §2
# T2 sequence (whole entry): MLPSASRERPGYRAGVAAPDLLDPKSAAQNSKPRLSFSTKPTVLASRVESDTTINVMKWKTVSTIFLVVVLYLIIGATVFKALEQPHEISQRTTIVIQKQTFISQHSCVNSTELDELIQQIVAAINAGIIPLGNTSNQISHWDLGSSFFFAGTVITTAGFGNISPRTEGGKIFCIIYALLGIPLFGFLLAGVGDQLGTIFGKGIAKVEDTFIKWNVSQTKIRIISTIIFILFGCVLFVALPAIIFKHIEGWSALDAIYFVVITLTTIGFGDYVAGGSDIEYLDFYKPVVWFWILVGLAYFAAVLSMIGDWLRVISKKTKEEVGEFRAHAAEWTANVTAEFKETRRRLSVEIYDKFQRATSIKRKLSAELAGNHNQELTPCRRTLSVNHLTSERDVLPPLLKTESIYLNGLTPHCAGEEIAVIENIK
compound,measurement,setting,value
Cc1ccc2nc(-c3ccc(NC(=O)[C@@H]4CC[C@H](C(=O)O)C4)cc3)sc2c1,Activity,[1],Active
same,Activity,[2],Active
same,EC50,[3],15.2 µM
same,Activity,Mus musculus [4],Active
same,EC50,[5],7.98 µM
same,EC50,[6],22.4 µM
same,Activity,Mus musculus [7],Active
same,Activity,Mus musculus [8],Active
same,Activity,Mus musculus [9],Active
same,Activity,Mus musculus [10],Active
same,Activity,[11],inactive
same,Activity,[12],inactive
